Consider 39 compounds from ChEMBL document CHEMBL4270555, “Synthesis and biological evaluation of magnolol derivatives as melatonergic receptor agonists with potential use in depression” (Eur J Med Chem, 2018).

For data set [1], the target named is Melatonin receptor type 1A (Homo sapiens, UniProt P48039). The experiment in a line: Agonist activity at human MT1 receptor expressed in HEK293 cells at 1 mM after 24 hrs by Fluo-8 dye-based calcium assay relative to control. Format: functional, cell-based. Summed up: (§1)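 Fluo-8 calcium assay in HEK293 cells stably expressing human MT1 or MT2, seeded 4×10^4/well and incubated 24 h. Compounds tested at 1.00 mM, agomelatine positive control at 3.33 µM; fluorescence at ex 485/em 525 nm. Agonism expressed as mean ± SD, n = 3.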

In data set [2] the target is T1, Melatonin receptor type 1B (Homo sapiens) (UniProt P49286).
T1 sequence (whole entry): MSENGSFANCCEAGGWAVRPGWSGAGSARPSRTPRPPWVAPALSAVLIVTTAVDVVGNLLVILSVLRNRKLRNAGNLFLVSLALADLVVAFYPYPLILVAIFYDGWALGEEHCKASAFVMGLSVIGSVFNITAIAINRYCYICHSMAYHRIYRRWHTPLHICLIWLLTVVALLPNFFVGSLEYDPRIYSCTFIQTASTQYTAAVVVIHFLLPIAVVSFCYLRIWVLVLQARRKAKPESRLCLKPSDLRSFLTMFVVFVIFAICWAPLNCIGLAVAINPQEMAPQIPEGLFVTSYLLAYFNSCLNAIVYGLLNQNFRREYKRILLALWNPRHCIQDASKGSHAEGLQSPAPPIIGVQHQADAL
The experiment in a line: Agonist activity at human MT2 receptor expressed in HEK293 cells at 1 mM after 24 hrs by Fluo-8 dye-based calcium assay relative to control. Format: functional, cell-based. The method in brief: as §1

Data set [3] can be described thus: Retention time of the compound by UPLC-IT-TOF-MS analysis. Format: physicochemical. The method in brief:
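Retention on C18 column (100 × 2.1 mm, 1.8 µm) at 30 °C; mobile phase A 0.05% formic acid in water, B 0.05% formic acid in acetonitrile, 0.2 mL/min, linear 5–100% B over 0–18.0 min; IT-TOF-MS detection in positive and negative modes.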

Data set [4] is described as follows: Drug level in Sprague-Dawley rat feces treated with Magnolol-4'-O-beta-D-glucopyranoside at 100 mg/kg, po by UPLC-IT-TOF-MS analysis. Format: ADME, organism-based. The conditions noted are these: in vivo. Summed up:
(§2)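 Rats (n = 6) housed in metabolic cages received 100.0 mg/kg orally; controls received 0.5% CMC-Na. Plasma, urine and faeces were collected and analyzed by LC-IT-TOF-MS on a C18 column at 30 °C. Gradient 5–100% acetonitrile with 0.05% formic acid over 18 min at 0.2 mL/min; positive and negative ion MS/MS.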

Data set [5] is described as follows: Drug level in Sprague-Dawley rat urine treated with Magnolol-4'-O-beta-D-glucopyranoside at 100 mg/kg, po by UPLC-IT-TOF-MS analysis. Format: ADME, organism-based. The conditions noted are these: in vivo. The method in brief: as §2
In data set [6] the target is T1, Melatonin receptor type 1B (Homo sapiens). The experiment in a line: Potency index, ratio of compound effect to magnolol effect for human MT2 receptor. Format: functional.

Chain of Melatonin receptor type 1A (P48039 whole entry): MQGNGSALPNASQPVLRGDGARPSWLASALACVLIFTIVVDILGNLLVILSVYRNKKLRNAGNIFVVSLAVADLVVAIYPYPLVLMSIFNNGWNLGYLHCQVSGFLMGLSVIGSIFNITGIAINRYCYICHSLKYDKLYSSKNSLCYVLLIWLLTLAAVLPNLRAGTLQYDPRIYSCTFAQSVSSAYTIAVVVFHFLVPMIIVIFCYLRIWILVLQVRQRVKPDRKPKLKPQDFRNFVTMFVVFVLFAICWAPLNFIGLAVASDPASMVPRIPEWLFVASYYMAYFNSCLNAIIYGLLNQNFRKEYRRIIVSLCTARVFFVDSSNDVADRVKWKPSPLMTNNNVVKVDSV

Turning to `C=CCc1ccc(O)c(-c2cc(CC=C)ccc2O[C@@H]2O[C@H](COC(C)=O)[C@@H](OC(C)=O)[C@H](OC(C)=O)[C@H]2O)c1`, the Activity in data set [1] was 11%; in data set [2], 19.1%.
For `C=CCc1ccc(O)c(-c2cc(CC=C)ccc2OC(C)=O)c1`, in that order: 91.4% and 77.6%.
Turning to `C=CC(O)c1ccc(O)c(-c2cc(CCC)ccc2OS(=O)(=O)O)c1` (centres undefined), the Retention_time in data set [3] amounted to 7.55 min. The Drug metabolism entry in data set [4] was “Metabolite_Detected”.
`C=CC(=O)c1ccc(O[C@@H]2O[C@H](CO)[C@@H](O)[C@H](O)[C@H]2O)c(-c2cc(C(O)C=C)ccc2O)c1` (some centres undefined) displayed a Retention_time in data set [3] of 10.88 min. Further, in data set [5], the Drug metabolism result was “Metabolite_Detected”.
Consider `C=CCc1ccc(O)c(-c2cc(CC=C)ccc2O[C@@H]2O[C@H](COC(C)=O)[C@@H](OC(C)=O)[C@H](OC(C)=O)[C@H]2OC(C)=O)c1`, for which the Activity is -0.58% in data set [1] and -2.09% in data set [2].
For `C=CCc1ccc(OC(=O)/C=C/c2ccccc2)c(-c2cc(CC=C)ccc2O[C@@H]2O[C@H](CO)[C@@H](O)[C@H](O)[C@H]2O)c1`, in that order: 50.3% and -10.1%.
Taken in the same sequence, the figures for `C=CCc1ccc(O)c(-c2cc(CC=C)ccc2OC(=O)c2ccc(N)cc2)c1` were -1.55% and 5.17%.
In the case of `C=CCc1ccc(O)c(-c2cc(CC=C)ccc2O[C@@H]2O[C@H](CO)[C@@H](OC(C)=O)[C@H](OC(C)=O)[C@H]2O)c1`, the Activity in data set [1] worked out at 31%; in data set [2], 89%. Further, the Ratio in data set [6] lay within 3.5 to 4.5.
`C=CCc1ccc(OC(=O)/C=C/c2cccc(F)c2)c(-c2cc(CC=C)ccc2O[C@@H]2O[C@H](CO)[C@@H](O)[C@H](O)[C@H]2O)c1`: the Activity in data set [1] is 5.3%; in data set [2], -10.5%.
For the compound `C=CCc1ccc(O)c(-c2cc(CC=C)ccc2OS(=O)(=O)O)c1`, the Retention_time in data set [3] came out at 11.49 min. Moreover, the Drug metabolism entry in data set [4] is “Metabolite_Detected”.
For `C=CCc1ccc(O[C@@H]2O[C@H](CO)[C@@H](O)[C@H](O)[C@H]2O)c(-c2cc(CC=C)ccc2OS(=O)(=O)O)c1`, in that order: 8.17 min and “Metabolite_Detected”.
`C=CC(O)c1ccc(O)c(-c2cc(C(O)C=C)ccc2O)c1` (centres undefined) returned a Retention_time in data set [3] of 11.06 min. In addition, the Drug metabolism entry in data set [5] and in data set [4] was “Metabolite_Detected” throughout.
Take `C=CCc1ccc(O[C@@H]2O[C@H](CO)[C@@H](O)[C@H](O)[C@H]2O)c(-c2cc(CC=C)ccc2O[C@@H]2O[C@H](CO)[C@@H](O)[C@H](O)[C@H]2O)c1`: the Activity was 2.97% in data set [1] and 10.8% in data set [2]. For the same compound, the Retention_time in data set [3] is 10.63 min. Besides, the Drug metabolism entry in data set [5] and in data set [4] was “Metabolite_Detected” in each case.
`C=CCc1ccc(OC)c(-c2cc(CC=C)ccc2O[C@@H]2O[C@H](C(=O)O)[C@@H](O)[C@H](O)[C@H]2O)c1`: in data set [3], the Retention_time turned out to be 12.4 min. For the same compound, in data set [5], the Drug metabolism result is on record as “Metabolite_Detected”.
The compound `C=CC(O)c1ccc(O[C@@H]2O[C@H](CO)[C@@H](O)[C@H](O)[C@H]2O)c(-c2cc(CCC)ccc2OS(=O)(=O)O)c1` (some centres undefined) yielded a Retention_time in data set [3] of 6.91 min. Further, the Drug metabolism result in data set [4] is “Metabolite_Detected”.
Consider `C=CCc1ccc(O)c(-c2cc(C(=O)C=C)ccc2O[C@@H]2O[C@H](CO)[C@@H](O)[C@H](O)[C@H]2O)c1`, for which the Retention_time in data set [3] is on record as 10.59 min. Moreover, in data set [5], the Drug metabolism entry is “Metabolite_Detected”.
As for `C=CCc1ccc(O[C@@H]2O[C@H](COC(C)=O)[C@@H](OC(C)=O)[C@H](OC(C)=O)[C@H]2OC(C)=O)c(-c2cc(CC=C)ccc2O[C@@H]2O[C@H](COC(C)=O)[C@@H](OC(C)=O)[C@H](OC(C)=O)[C@H]2OC(C)=O)c1`, the values for the Activity in data set [1] and in data set [2] were 7.09% and 0.04%, respectively.
For the compound `C=CC(O)c1ccc(O[C@@H]2O[C@H](C(=O)O)[C@@H](O)[C@H](O)[C@H]2O)c(-c2cc(CC(C)O)ccc2OC)c1` (some centres undefined), the Retention_time in data set [3] amounted to 8.7 min. The Drug metabolism result in data set [5] was “Metabolite_Detected”.
On to `C=CCc1ccc(O)c(-c2cc(CC=C)ccc2OC(=O)CCCl)c1`, for which the Activity is 21% in data set [1] and 30.1% in data set [2].
On to `C=CCc1ccc(O)c(-c2cc(CC=C)ccc2O)c1` [MAGNOLOL], for which the Activity in data set [1] came out at 40.2%; in data set [2], 20%. Moreover, the Retention_time in data set [3] is listed as 14.33 min. The Drug metabolism entry in data set [5] and in data set [4] was “Metabolite_Detected” each time.
In the case of `C=CCc1ccc(O)c(-c2cc(CC=C)ccc2OC(=O)C=C)c1`, the results for the Activity in data set [1] and in data set [2] were 1.31% and 2.93%, respectively.
Regarding `C=CCc1ccc(O)c(-c2cc(C(O)C=C)ccc2O[C@@H]2O[C@H](CO)[C@@H](O)[C@H](O)[C@H]2O)c1` (some centres undefined), in data set [3], the Retention_time is 9.15 min. For the same compound, the Drug metabolism entry in data set [5] was “Metabolite_Detected”.
With `C=CCc1ccc(O[C@@H]2O[C@H](CO)[C@@H](O)[C@H](O)[C@H]2O)c(-c2cc(C(O)C=C)ccc2O[C@@H]2O[C@H](C(=O)O)[C@@H](O)[C@H](O)[C@H]2O)c1` (some centres undefined), the Retention_time in data set [3] is reported as 7.79 min. Moreover, the Drug metabolism result in data set [5] and in data set [4] was “Metabolite_Detected” each time.
With `C=CCc1ccc(O)c(-c2cc(CC3CO3)ccc2O)c1` (centres undefined), the Activity in data set [1] is 53.8%; in data set [2] it was -3.08%.
Taken in the same sequence, the figures for `C=CCc1ccc(OC(=O)C=C)c(-c2cc(CC=C)ccc2OC(=O)C=C)c1` were 0.04% and 4.57%.
In data set [3], `C=CC(=O)c1ccc(O)c(-c2cc(C(=O)CC)ccc2OS(=O)(=O)O)c1` returned a Retention_time of 9.05 min. In data set [5], the Drug metabolism result is on record as “Metabolite_Detected”.
In the case of `C=CCc1ccc(OC(C)=O)c(-c2cc(CC=C)ccc2OC(C)=O)c1`, the Activity in data set [1] is -1.86%; in data set [2], -2.52%.
`C=CC(O)c1ccc(O[C@@H]2O[C@H](CO)[C@@H](O)[C@H](O)[C@H]2O)c(-c2cc(C(O)CC)ccc2OS(=O)(=O)O)c1` (some centres undefined) had a Retention_time in data set [3] of 7.39 min. Further, in data set [5], the Drug metabolism entry is given as “Metabolite_Detected”.
For `C=CCc1ccc(OC(=O)c2ccccc2)c(-c2cc(CC=C)ccc2O[C@@H]2O[C@H](CO)[C@@H](O)[C@H](O)[C@H]2O)c1`, the figures for the Activity in data set [1] and in data set [2] were 13.2% and -5.71%, respectively.
On to `C=CCc1ccc(O)c(-c2cc(CC=C)ccc2OC(=O)/C=C/c2ccccc2)c1`, for which the Activity in data set [1] is 56.8%; in data set [2] it was 25.6%.
Turning to `C=CC(O)c1ccc(O[C@@H]2O[C@H](C(=O)O)[C@@H](O)[C@H](O)[C@H]2O)c(-c2cc(C(O)CC)ccc2O[C@@H]2O[C@H](CO)[C@@H](O)[C@H](O)[C@H]2O)c1` (some centres undefined), the Retention_time in data set [3] was 6.75 min. Also, the Drug metabolism entry in data set [5] and in data set [4] was “Metabolite_Detected” throughout.
`C=CCc1ccc(O[C@@H]2O[C@H](C(=O)O)[C@@H](O)[C@H](O)[C@H]2O)c(-c2cc(CC=C)ccc2O[C@@H]2O[C@H](CO)[C@@H](O)[C@H](O)[C@H]2O)c1`: the Retention_time in data set [3] worked out at 9.94 min. In addition, the Drug metabolism result in data set [5] and in data set [4] was “Metabolite_Detected” throughout.
In data set [3], `C=CC(=O)c1ccc(O[C@@H]2O[C@H](C(=O)O)[C@@H](O)[C@H](O)[C@H]2O)c(-c2cc(C(O)C=C)ccc2O)c1` (some centres undefined) gave a Retention_time of 9.47 min. Besides, the Drug metabolism entry in data set [5] is on record as “Metabolite_Detected”.
Regarding `C=CCc1ccc(OS(=O)(=O)O)c(-c2cc(C(O)C=C)ccc2O[C@@H]2O[C@H](CO)[C@@H](O)[C@H](O)[C@H]2O)c1` (some centres undefined), the Retention_time in data set [3] was 9.24 min. In addition, the Drug metabolism result in data set [4] was “Metabolite_Detected”.
As to `C=CCc1ccc(O)c(-c2cc(CC=C)ccc2OC(=O)c2ccccc2)c1`, the Activity is -6.5% in data set [1] and -0.04% in data set [2].
Taken in the same sequence, the figures for `C=CCc1ccc(OC(=O)c2ccccc2)c(-c2cc(CC=C)ccc2OC(=O)c2ccccc2)c1` were -5.93% and -1.72%.
Taken in the same sequence, the figures for `C=CCc1ccc(OC(=O)CCCCl)c(-c2cc(CC=C)ccc2OC(=O)CCCCl)c1` were 8.14% and 2.11%.
Taken in the same sequence, the figures for `Oc1ccc(CC2CO2)cc1-c1cc(CC2CO2)ccc1O` (centres undefined) were 2.18% and -3.39%.
Consider `C=CCc1ccc(OC(=O)/C=C/c2ccccc2)c(-c2cc(CC=C)ccc2OC(=O)/C=C/c2ccccc2)c1`, for which the Activity in data set [1] amounted to 28.3%; in data set [2] it was 3.34%.
